Results as given in paper PMC12855199 (Scientific Reports, 2025).

What was measured:
[1] = tested on: C. elegans CB347 strain; test: In vitro nematocidal; design: species or system Caenorhabditis elegans
Method in brief: (§1)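 C. elegans strains kept on NGM with E. coli. L1 obtained by bleaching and hatching eggs on unseeded NGM at 20 °C (~24 h). Thirty L1 per well, in triplicate, exposed in M9 to test compound at final 10–100,000 ng/mL with 0.5% DMSO, 72 h, 20 °C. Controls: DMSO, albendazole, ivermectin. Motility scored visually by inverted microscope; no movement = dead. EC50 by nonlinear regression; three independent replicates.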

[2] = tested on: T. spiralis muscle-stage larvae (L1); test: In vitro nematocidal; design: species or system Trichinella spiralis
Method in brief: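 Female ICR mice (8 weeks old) were infected orally with 100 larvae. Muscle larvae were recovered at day 60 by 0.7% pepsin/0.7% HCl digestion and kept in RPMI with 10% FCS and penicillin/streptomycin. Thirty larvae per well, in triplicate, with test compound at final 10–100,000 ng/mL and 0.5% DMSO, 72 h, 37 °C. Controls: DMSO, albendazole, ivermectin. EC50 by nonlinear regression; three independent replicates.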

[3] = MTT cytotoxicity testing on Caco-2; format: cell-based, human; conditions: human, Caco-2 cells
Method in brief: (§2)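 Cells seeded at 20,000/well in MEM with 10% FBS, grown 24 h at 37 °C under 5% CO₂. Medium then replaced by test compound at final 10–100,000 ng/mL in MEM with 0.5% DMSO, 24 h. MTT added for 4 h; formazan dissolved in 4 mM HCl/0.1% NP-40 in isopropanol. Absorbance read at 590 nm, reference 620 nm. Viability relative to untreated; CC50 by nonlinear regression; three independent replicates.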

[4] = MTT cytotoxicity testing on HepG2; format: cell-based, human; conditions: human, HepG2 cells
Method in brief: as §2

[5] = tested on: C. elegans N2 strain; test: In vitro nematocidal; design: species or system Caenorhabditis elegans
Method in brief: as §1

[6] = tested on: C. elegans JD608 strain; test: In vitro nematocidal; conditions: Caenorhabditis elegans, 72 h
Method in brief: as §1

[7] = tested on: Caco-2 cells; test: MTT cytotoxicity testing on Caco-2; format: cell-based, human; conditions: Caco-2, 24 h exposure, MTT; mean ± S.E.
Method in brief: as §2

[8] = tested on: HepG2 cells; test: MTT cytotoxicity testing on HepG2; format: cell-based, human; conditions: HepG2, 24 h exposure, MTT; mean ± S.E.
Method in brief: as §2

[9] = no reference given; cited from earlier work
[10] = tested on: T. spiralis muscle larvae; design: species or system Trichinella spiralis
Method in brief: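 Muscle larvae were exposed to one concentration of test compound or to 0.5% DMSO. Extraction: cold methanol twice, then water, with freeze–thaw cycles and centrifugation at 4 °C; pooled extracts dried. Separation on C18 at 40 °C, 0.3 mL/min, formic acid water/acetonitrile gradient. Q-TOF ESI±, IDA with survey scan m/z 100–1000; pooled QCs. Processed in MS-DIAL and MetaboAnalyst; 3 biological × 2 technical replicates.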

[11] = T. spiralis metabolite, quercetin at EC50 vs DMSO
[12] = T. spiralis, quercetin at EC50 vs DMSO control

Work on CCCSc1ccc2nc(NC(=O)OC)[nH]c2c1 [ABZ, albendazole, reference compound] yielded an EC50 ([1]; Caenorhabditis elegans, 72 h) of over 1000 µM, an EC50 ([2]; Trichinella spiralis, 72 h) of 129 ± 34.1 µM and a CC50 at 24 h [3] of over 1000 µM. The CC50 at 24 h [4] was over 1000 µM, the EC50 ([5]; Caenorhabditis elegans, 72 h) was 672 ± 73 µM and the EC50 [6] was 788 ± 22.6 µM.

O=c1cc(-c2ccc(O)cc2)oc2cc(O)cc(O)c12 [Apigenin, apigenin] gave an EC50 ([1]; Caenorhabditis elegans, 72 h) of 55.8 ± 4.89 µM, an EC50 ([2]; Trichinella spiralis, 72 h) of over 1000 µM and a CC50 at 24 h [3] of over 1000 µM. The CC50 at 24 h [4] was 53.3 ± 4.52 µM, the EC50 ([5]; Caenorhabditis elegans, 72 h) was 218 ± 11.2 µM and the EC50 [6] was 51.3 ± 1.46 µM.

Compound COc1ccc([C@@H]2CC(=O)c3c(O)cc(O)cc3O2)cc1O [Hesperetin, hesperetin] has an EC50 ([1]; Caenorhabditis elegans, 72 h) of over 1000 µM, a CC50 at 24 h [3] of 56.3 ± 6.18 µM and a CC50 at 24 h [4] of over 1000 µM. It also gave an EC50 ([5]; Caenorhabditis elegans, 72 h) of 283 ± 23.9 µM and an EC50 [6] of 51.7 ± 2.92 µM.

CC[C@H](C)[C@H]1O[C@]2(CC[C@@H]1C)C[C@@H]1C[C@@H](C/C=C(\C)[C@@H](O[C@H]3C[C@H](OC)[C@@H](O[C@H]4C[C@H](OC)[C@@H](O)[C@H](C)O4)[C@H](C)O3)[C@@H](C)/C=C/C=C3\CO[C@@H]4[C@H](O)C(C)=C[C@@H](C(=O)O1)[C@]34O)O2 [IVM, ivermectin, reference compound] gave an EC50 ([1]; C. elegans CB347 (albendazole-resistant), L1, 72 h at 20 °C, motility, mean ± S.E.) of 15.4 ± 6.07 µM, an EC50 ([2]; T. spiralis muscle-stage larvae, 72 h at 37 °C, motility, mean ± S.E.) of 107 ± 7.89 µM and a CC50 [7] of 20 ± 5.28 µM. The CC50 [8] was 14.9 ± 1.39 µM and the EC50 ([5]; C. elegans N2 (wild type), L1, 72 h at 20 °C, motility, mean ± S.E.) was 17.7 ± 1.85 µM.

C[C@@H]1O[C@@H](O[C@H]2[C@H](Oc3cc(O)c4c(c3)O[C@H](c3ccc(O)cc3)CC4=O)O[C@H](CO)[C@@H](O)[C@@H]2O)[C@H](O)[C@H](O)[C@H]1O [Naringin, naringin] showed an EC50 ([1]; Caenorhabditis elegans, 72 h) of over 1000 µM, a CC50 at 24 h [3] of 249 ± 65.3 µM and a CC50 at 24 h [4] of over 1000 µM. The EC50 ([5]; Caenorhabditis elegans, 72 h) was over 1000 µM and the EC50 [6] was over 1000 µM.

O=c1c(O)c(-c2ccc(O)c(O)c2)oc2cc(O)cc(O)c12 [Quercetin, quercetin] gave an EC50 ([1]; Caenorhabditis elegans, 72 h) of 76.2 ± 7.4 µM, an EC50 ([2]; Trichinella spiralis, 72 h) of 147 ± 28.2 µM and a CC50 at 24 h [3] of over 1000 µM. For the same compound, the CC50 at 24 h [4] was over 1000 µM, the Oral bioavailability [9] was under 5% and the EC50 ([5]; Caenorhabditis elegans, 72 h) was 80.5 ± 20.3 µM. The “Log2 (FC) 1-Heptadecanoyl-sn-glycero-3-phosphocholine” value [10, 11] was -1.6835, the “Log2 (FC) 3-Phosphoglyceric Acid” value [10, 11] was -1.0514 and the “Log2 (FC) 7alpha-Hydroxy-4-cholesten-3-one” value [10, 11] was 2.1364. The “Log2 (FC) Arachidonic acid” value [10, 11] was -1.1472, the “Log2 (FC) Coenzyme q6” value [10, 11] was 1.8385 and the “Log2 (FC) Deoxyguanosine” value [10, 11] was -2.4539. For the same compound, the “Log2 (FC) Inosine” value [10, 11] was -2.6373, the “Log2 (FC) LacCer(d18:1/16:0)” value [10, 11] was 2.6728 and the “Log2 (FC) Lignoceric acid” value [10, 11] was 4.0956. For the same compound, the “Log2 (FC) Linoleic acid” value [10, 11] was 2.1922, the “Log2 (FC) Linolenic acid” value [10, 11] was 2.7081 and the “Log2 (FC) LysoPC(0:0/18:0)” value [10, 11] was -1.4886. The “Log2 (FC) LysoPE(0:0/16:0)” value [10, 11] was -1.8636, the “Log2 (FC) LysoPE(0:0/18:2(9Z,12Z))” value [10, 11] was -1.4991 and the “Log2 (FC) Menaquinone 4” value [10, 11] was 2.2163. The “Log2 (FC) N-Acetyl-D-Galactosamine” value [10, 11] was 4.5233, the “Log2 (FC) PC(P-18:1(9Z)/P-16:0)” value [10, 11] was 2.1307 and the “Log2 (FC) Phosphatidylethanolamine” value [10, 11] was -1.0876. The “Log2 (FC) Tetradecanoylcarnitine” value [10, 11] was -2.0664, the “Log2 (FC) Vitamin K1” value [10, 11] was 1.8127 and the Down-regulated features [10, 12] was 68. For the same compound, the Up-regulated features [10, 12] was “Around 204” and the EC50 [6] was 45.3 ± 4.92 µM.

For COc1ccc(-c2cc(=O)c3c(OC)c(OC)c(OC)c(OC)c3o2)cc1 [Tangeretin, tangeretin], the EC50 ([1]; Caenorhabditis elegans, 72 h) was over 1000 µM, the CC50 at 24 h [3] was 531 ± 70.3 µM and the CC50 at 24 h [4] was 251 ± 35 µM. For the same compound, the EC50 ([5]; Caenorhabditis elegans, 72 h) was over 1000 µM and the EC50 [6] was 43.1 ± 11.2 µM.
